According to ChEMBL document CHEMBL1250467, “Design, synthesis, and anticonvulsant activity of new N-Mannich bases derived from spirosuccinimides and spirohydantoins” (Bioorg Med Chem, 2010):
pIC50: −log10 of the molar value. The source made the active and inactive calls. No cut-off for these calls is given here.

Experiments:
Mus musculus [1] = test: Neurotoxicity in ip dosed CF1 albino mouse assessed as dose required to cause toxicity after 0.5 hrs by rotarod test; assay type: organism-based; details: in vivo
Outline: (§1)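 Male CF-1 mice; compounds suspended in 0.5% methylcellulose/water and injected ip at 30, 100 and 300 mg/kg. MES, scPTZ (pentylenetetrazole 85 mg/kg sc at the test time) and rotarod neurotoxicity were scored at 0.5 and 4 h. Value is the lowest dose active or toxic in half or more of the animals; signs such as ataxia or tremor were recorded.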

Mus musculus [2] = test: Anticonvulsant activity in CF1 albino mouse assessed as protection against maximal electroshock-induced seizures at 300 mg/kg, ip after 0.5 hrs; assay type: functional, organism-based; set-up: dose 300 mg/kg; outline: as §1
Mus musculus [3] = test: Anticonvulsant activity in ip dosed CF1 albino mouse assessed as dose required to protect against maximal electroshock-induced seizures after 4 hrs; assay type: functional; outline: as §1
Mus musculus [4] = test: Anticonvulsant activity in CF1 albino mouse assessed as protection against subcutaneous pentylenetetrazole-induced seizures at 300 mg/kg, ip after 0.5 hrs; assay type: functional, organism-based; set-up: dose 300 mg/kg; outline: as §1
Mus musculus [5] = test: Anticonvulsant activity in CF1 albino mouse assessed as protection against subcutaneous pentylenetetrazole-induced seizures at 300 mg/kg, ip after 4 hrs; assay type: functional, organism-based; set-up: dose 300 mg/kg; outline: as §1
Mus musculus [6] = test: Neurotoxicity in ip dosed CF1 albino mouse assessed as dose required to cause toxicity after 4 hrs by rotarod test; assay type: organism-based; details: in vivo; outline: as §1
Rattus norvegicus [7] = test: Anticonvulsant activity in Sprague-Dawley rat assessed as protection against maximal electroshock-induced seizures at 30 mg/kg po after 0.25 hrs; assay type: functional
Outline: (§2)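 Male Sprague–Dawley rats, four per group, given 30 mg/kg orally as a 0.5% methylcellulose/water suspension. MES protection scored at 0.25, 0.5, 1, 2 and 4 h after dosing, motor impairment checked in parallel; data are the number of the four rats protected.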

Rattus norvegicus [8] = test: Anticonvulsant activity in Sprague-Dawley rat assessed as protection against maximal electroshock-induced seizures at 30 mg/kg po after 0.5 hrs; assay type: functional; outline: as §2
Rattus norvegicus [9] = test: Anticonvulsant activity in Sprague-Dawley rat assessed as protection against maximal electroshock-induced seizures at 30 mg/kg po after 1 hr; assay type: functional; outline: as §2
Rattus norvegicus [10] = test: Anticonvulsant activity in Sprague-Dawley rat assessed as protection against maximal electroshock-induced seizures at 30 mg/kg po after 2 hrs; assay type: functional; outline: as §2
Rattus norvegicus [11] = test: Anticonvulsant activity in Sprague-Dawley rat assessed as protection against maximal electroshock-induced seizures at 30 mg/kg po after 4 hrs; assay type: functional; outline: as §2
Rattus norvegicus [12] = test: Anticonvulsant activity in po dosed Sprague-Dawley rat assessed as time required to peak protection against seizures; assay type: functional
Rattus norvegicus [13] = test: Anticonvulsant activity in po dosed Sprague-Dawley rat assessed as protection against maximal electroshock-induced seizures; assay type: functional
Outline: (§3)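 Male Sprague–Dawley rats dosed orally (0.5% methylcellulose/water suspension), groups of eight, tested at the previously estimated time of peak effect. Doses varied until at least three points lay in the 10–90% range of protection (MES, scPTZ) or minimal rotarod neurotoxicity. ED50/TD50 with 95% confidence intervals came from regression; PI = TD50/ED50.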

[14] = Neurotoxicity in po dosed Sprague-Dawley rat by rotarod test; assay type: toxicity, organism-based; details: in vivo; outline: as §3
Rattus norvegicus [15] = species on record: Rattus norvegicus; test: Protection index, ratio of TD50 for Sprague-Dawley rat by rotarod test to ED50 for Sprague-Dawley rat by maximal electroshock test; assay type: functional; outline: as §3
[16] = Displacement of [3H]batrachotoxin from neurotoxin site 2 of voltage-gated sodium channel in rat forebrain tissue; details: read-out: IC50
Mus musculus [17] = test: Anticonvulsant activity in CF1 albino mouse assessed as protection against maximal electroshock-induced seizures at 300 mg/kg, ip after 4 hrs; assay type: functional, organism-based; set-up: dose 300 mg/kg; outline: as §1
Mus musculus [18] = test: Anticonvulsant activity in ip dosed CF1 albino mouse assessed as dose required to protect against maximal electroshock-induced seizures after 0.5 hrs; assay type: functional; outline: as §1
Mus musculus [19] = test: Anticonvulsant activity in ip dosed CF1 albino mouse assessed as dose required to protect against subcutaneous pentylenetetrazole-induced seizures after 0.5 hrs; assay type: functional; outline: as §1
Mus musculus [20] = test: Anticonvulsant activity in ip dosed CF1 albino mouse assessed as dose required to protect against subcutaneous pentylenetetrazole-induced seizures after 4 hrs; assay type: functional; outline: as §1
Mus musculus [21] = test: Neurotoxicity in CF1 albino mouse at 300 mg/kg, ip after 0.5 hrs by rotarod test; assay type: toxicity, organism-based; set-up: dose 300 mg/kg, route intraperitoneal; details: in vivo; outline: as §1
Mus musculus [22] = test: Neurotoxicity in CF1 albino mouse at 300 mg/kg, ip after 4 hrs by rotarod test; assay type: toxicity, organism-based; set-up: dose 300 mg/kg, route intraperitoneal; details: in vivo; outline: as §1
Rattus norvegicus [23] = test: Anticonvulsant activity in Sprague-Dawley rat assessed as protection against subcutaneous pentylenetetrazole-induced seizures at 50 mg/kg po after 0.25 hrs; assay type: functional, organism-based; set-up: dose 50 mg/kg
Outline: (§4)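 Oral fixed dose of 50 mg/kg in male Sprague–Dawley rats (0.5% methylcellulose/water suspension), four rats per group. Pentylenetetrazole 70 mg/kg given sc at each test time (0.25, 0.5, 1, 2, 4 h); protection from clonic seizures counted per four rats, with motor impairment studied in parallel.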

Rattus norvegicus [24] = test: Anticonvulsant activity in Sprague-Dawley rat assessed as protection against subcutaneous pentylenetetrazole-induced seizures at 50 mg/kg po after 0.5 hrs; assay type: functional; outline: as §4
Rattus norvegicus [25] = test: Anticonvulsant activity in Sprague-Dawley rat assessed as protection against subcutaneous pentylenetetrazole-induced seizures at 50 mg/kg po after 1 hr; assay type: functional; outline: as §4
Rattus norvegicus [26] = test: Anticonvulsant activity in Sprague-Dawley rat assessed as protection against subcutaneous pentylenetetrazole-induced seizures at 50 mg/kg po after 2 hrs; assay type: functional; outline: as §4
Rattus norvegicus [27] = test: Anticonvulsant activity in Sprague-Dawley rat assessed as protection against subcutaneous pentylenetetrazole-induced seizures at 50 mg/kg po after 4 hrs; assay type: functional; outline: as §4
Rattus norvegicus [28] = test: Anticonvulsant activity in po dosed Sprague-Dawley rat assessed as protection against subcutaneous pentylenetetrazole-induced seizures; assay type: functional; outline: as §3

| Structure (SMILES) | Activity (Mus musculus [1]) [mg/kg] | Activity (Mus musculus [2]) | Activity (Mus musculus [3]) [mg/kg] | Activity (Mus musculus [4]) | Activity (Mus musculus [5]) | Activity (Mus musculus [6]) [mg/kg] | ED50 (Rattus norvegicus [13]) [mg/kg] | PI (Rattus norvegicus [15]) | also measured |
| --- | --- | --- | --- | --- | --- | --- | --- | --- | --- |
| O=C1NC2(CCc3ccccc3C2)C(=O)N1CN1CCN(c2ccccc2)CC1 (stereo not drawn) | 300 | inactive | 30 | inactive | inactive | 300 | 1.88 | >256.78 | Activity (Rattus norvegicus [7]): 25%; Activity (Rattus norvegicus [8]): 50%; Activity (Rattus norvegicus [9]): 50%; Activity (Rattus norvegicus [10]): 100%; Activity (Rattus norvegicus [11]): 100%; Time (Rattus norvegicus [12]): 6 h; TD50 [14]: > 500 mg/kg; pIC50 [16]: 5.03 |
| O=C1NC2(CCc3ccccc3C2)C(=O)N1CN1CCN(c2cccc(Cl)c2)CC1 (stereo not drawn) | 30 | inactive | 100 | inactive | inactive | 30 |  |  |  |
| O=C1NC2(CCc3ccccc3C2)C(=O)N1CN1CCN(c2ccc(F)cc2)CC1 (stereo not drawn) | 30 | inactive |  | inactive | inactive | 30 |  |  | Activity (Mus musculus [17]): inactive |
| O=C1CC2(CCc3ccccc3C2)C(=O)N1CCN1CCN(c2cccc(Cl)c2)CC1 (stereo not drawn) |  |  |  |  |  |  | 23 | 2.6 |  |
| O=C1NC2(CCc3ccccc3C2)C(=O)N1CN1CCN(c2cccc(C(F)(F)F)c2)CC1 (stereo not drawn) | 100 |  | 30 | inactive | inactive | 30 |  |  | Activity (Mus musculus [18]): 300 mg/kg |
| CCC1(C)CC(=O)NC1=O (stereo not drawn) [ETHOSUXIMIDE] |  | inactive |  |  |  |  | > 500 | >2.99 | Activity (Mus musculus [17]): inactive; Activity (Mus musculus [19]): 100 mg/kg; Activity (Mus musculus [20]): 300 mg/kg; Activity (Mus musculus [21]): Non-toxic; Activity (Mus musculus [22]): Non-toxic; Activity (Rattus norvegicus [23]): inactive; Activity (Rattus norvegicus [24]): 50%; Activity (Rattus norvegicus [25]): 25%; Activity (Rattus norvegicus [26]): 25%; Activity (Rattus norvegicus [27]): inactive; ED50 (Rattus norvegicus [28]): 167 mg/kg; TD50 [14]: > 500 mg/kg |
| O=C1CC2(CCc3ccccc3C2)C(=O)N1CCN1CCN(c2cccc(C(F)(F)F)c2)CC1 (stereo not drawn) |  |  |  |  |  |  | 205 | 1.95 |  |
